{
  "source": "paper PMC2941776",
  "about": "(ACS chemical biology, 2008)",
  "key": {"[1]": {"target": "HIV-1 RT RNase H activity (wild type p66/p51) (Human immunodeficiency virus type 1, UniProt P03366)", "experiment": "FRET-based RNase H assay, wild-type HIV-1 RT", "assay_type": "biochemical"}, "p66^501BpF/p51 RT": {"target": "p66^501BpF/p51 RT (Human immunodeficiency virus type 1, UniProt P03366, Y1100X)", "experiment": "FRET-based RNase H assay, Tyr501Bp-Phe RT", "assay_type": "biochemical, HIV-1", "details": "for IC50: IC50, RNase H activity, Tyr501Bp-Phe RT"}, "[2]": {"target": "HIV-1 RT DNA polymerase activity (Human immunodeficiency virus type 1, UniProt P03366)", "experiment": "DNA polymerase activity in the absence of pyrophosphorolysis", "assay_type": "biochemical", "details": "50 μM, data not shown"}, "Thr473Cys RT": {"target": "Thr473Cys RT (Human immunodeficiency virus type 1 group M subtype B, UniProt P03366, T1072C)", "experiment": "RNase H inhibition, Thr473Cys RT", "assay_type": "biochemical, HIV-1", "details": "Thr473 replaced with cysteine"}, "[3]": {"test_system": "wild-type RT / RNA-DNA hybrid complex", "experiment": "Electrophoretic mobility shift analysis, wild-type RT on RNA/DNA hybrid", "assay_type": "binding, HIV-1", "details": "50 μM; gel-mobility shift", "outline": "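Mobility-shift assay: RT 250 nM with RNA/DNA hybrid 50 nM (14 nt RNA–8 nt DNA chimera annealed to 22 nt DNA, mimicking tRNA primer removal) in 50 mM Tris/HCl pH 7.8, 50 mM NaCl. Test compound 0.6–50 μM. Complexes resolved by nondenaturing electrophoresis and detected by autoradiography.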"}, "[4]": {"test_system": "HIV-1 RT variant with Cys38 and Cys280 removed from p66 and p51", "experiment": "RNase H inhibition, RT variant lacking Cys38 and Cys280", "assay_type": "biochemical", "details": "Cys38 and Cys280 removed from both subunits"}, "HIV-1 RT Tyr501Trp": {"target": "HIV-1 RT Tyr501Trp (Human immunodeficiency virus type 1 group M subtype B, UniProt P03366, Y1100W)", "experiment": "FRET-based RNase H assay, Tyr501Trp RT", "assay_type": "biochemical"}, "HIV-1 RNase H activity": {"test_system": "HIV-1 RNase H activity", "experiment": "Yonetani–Theorell analysis of RNase H inhibition", "assay_type": "biochemical", "details": "NSC727447 0.25–16 μM, β-thujaplicinol 0.1–0.4 μM; substrate 250 nM, enzyme 4 nM", "outline": "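FRET RNase H assay: 18-nt 3'-fluorescein RNA annealed to 5'-dabcyl DNA (250 nM), enzyme 4 nM. Test compound at 0, 0.25, 0.5, 1, 2, 4, 8, 16 μM, each at β-thujaplicinol 0, 0.1, 0.2, 0.4 μM. Substrate added to start; fluorescence followed for 60 min. Inverse rate (ΔRFU/min) fitted to the Yonetani–Theorell equation to obtain interaction term γ.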"}, "HIV-1 RT Tyr501Az-Phe": {"target": "HIV-1 RT Tyr501Az-Phe (Human immunodeficiency virus type 1, UniProt P03366, Y1100X)", "experiment": "FRET-based RNase H assay, Tyr501Az-Phe RT", "assay_type": "biochemical"}},
  "note": "Where “and” joins values, the source holds several entries; their conditions need not be identical. Equal values may be shown once. Read-outs that look alike come from different tables or passages of the source.",
  "data": [
    {"compound": "manicol [reference compound]", "values": [
      {"measurement": "IC50", "setting": "[1]; read-out: IC50, RNase H activity, wild-type RT, FRET substrate", "value": "0.6 ± 0.09", "unit": "µM"}
    ]},
    {"compound": "Cc1sc(NC(=O)c2ccco2)c(C(N)=O)c1C", "note": "[NSC727448, N-[3-(aminocarbonyl)-4,5-dimethyl-2-thienyl]-2-furancarboxamide]", "values": [
      {"measurement": "IC50", "setting": "p66^501BpF/p51 RT", "value": "~220", "unit": "µM"},
      {"measurement": "IC50", "setting": "[1]", "value": "~5.5", "unit": "µM"}
    ]},
    {"compound": "CC(C)c1ccc(O)c(=O)c(O)c1", "note": "[β-thujaplicinol, reference compound]", "values": [
      {"measurement": "IC50", "setting": "[1]", "value": "0.25 ± 0.023", "unit": "µM"}
    ]},
    {"compound": "NC(=O)c1c(N)sc2c1CCCCC2", "note": "[NSC727447, 2-amino-5,6,7,8-tetrahydro-4H-cyclohepta[b]thiophene-3-carboxamide]", "values": [
      {"measurement": "inhibition of DNA polymerase activity", "setting": "[2]", "value": "insensitive to inhibition"},
      {"measurement": "sensitivity of mutant enzyme to inhibitor vs wild type", "setting": "Thr473Cys RT", "value": "increased sensitivity"},
      {"measurement": "IC50", "setting": "p66^501BpF/p51 RT", "value": "197 µM and 196 µM"},
      {"measurement": "fold resistance vs wild type", "setting": "p66^501BpF/p51 RT; p66^501BpF/p51 RT vs wild type", "value": "~30", "unit": "fold"},
      {"measurement": "effect on affinity of RT for RNA/DNA substrate", "setting": "[3]", "value": "unaffected"},
      {"measurement": "sensitivity of mutant enzyme to inhibitor", "setting": "[4]", "value": "retained sensitivity"},
      {"measurement": "IC50", "setting": "HIV-1 RT Tyr501Trp", "value": 70.6, "unit": "µM"},
      {"measurement": "fold decrease in inhibitor potency vs wild type", "setting": "HIV-1 RT Tyr501Trp; Tyr501Trp RT vs wild type", "value": "~ 11 fold"},
      {"measurement": "mode of interaction with β-thujaplicinol (NSC18806), Yonetani–Theorell", "setting": "HIV-1 RNase H activity", "value": "mutually exclusive inhibitors"},
      {"measurement": "IC50", "setting": "HIV-1 RT Tyr501Az-Phe", "value": 89.6, "unit": "µM"},
      {"measurement": "fold decrease in inhibitor potency vs wild type", "setting": "HIV-1 RT Tyr501Az-Phe; Tyr501Az-Phe RT vs wild type", "value": 14, "unit": "fold"},
      {"measurement": "IC50", "setting": "[1]", "value": 6.6, "unit": "µM"}
    ]}
  ]
}
